The source of these data is ChEMBL document CHEMBL1149666, “Novel 1-(azacyclyl)-3-arylsulfonyl-1H-pyrrolo[2,3-b]pyridines as 5-HT6 agonists and antagonists” (Bioorg Med Chem, 2007).

Usually Ki stands for the dissociation constant of the complex between target and ligand, obtained from inhibition or displacement. A lower Ki goes with tighter binding. The EC50 is the concentration at which the effect is half-maximal. In general, IC50 refers to the concentration that gives 50% inhibition.

Structures are written as SMILES.

Assay [1] addresses T1, 5-hydroxytryptamine receptor 6 (Homo sapiens, UniProt P50406). Description: Displacement of [3H]LSD from cloned human 5HT6 expressed in HeLa cells. Format: cell-based. In a few lines:
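Radioligand binding used [3H]-LSD on human-cloned 5-HT6 receptors stably transfected in HeLa cells. Ki values were determined in triplicate.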
A general note: In a radioligand displacement assay an active substance lowers the binding of a labelled ligand.

For assay [2], the target named is T1, 5-hydroxytryptamine receptor 6. Kind of assay: Agonist activity at human 5HT6 expressed in HeLa cells assessed as intracellular cAMP level by radioimmunoassay. Format: functional, cell-based.
Assay [3] shares this target. Kind of assay: Antagonist activity at human 5HT6 expressed in HeLa cells assessed as intracellular cAMP level by radioimmunoassay. Format: functional, cell-based. In a few lines: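 Stably transfected h5-HT6 HeLa cells were washed in Krebs buffer and preincubated 5 min at 37 °C in Krebs with 500 μM IBMX. Test compound was then added at 0.1–10000 nM for 10 min at 37 °C. The reaction was stopped with 0.5 M perchloric acid, and intracellular cAMP was measured by scintillation proximity RIA. IC50 and Imax were determined in triplicate.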
A general note: cAMP levels reflect the balance of adenylyl cyclase and phosphodiesterase activity.

T1 sequence (P50406 whole entry): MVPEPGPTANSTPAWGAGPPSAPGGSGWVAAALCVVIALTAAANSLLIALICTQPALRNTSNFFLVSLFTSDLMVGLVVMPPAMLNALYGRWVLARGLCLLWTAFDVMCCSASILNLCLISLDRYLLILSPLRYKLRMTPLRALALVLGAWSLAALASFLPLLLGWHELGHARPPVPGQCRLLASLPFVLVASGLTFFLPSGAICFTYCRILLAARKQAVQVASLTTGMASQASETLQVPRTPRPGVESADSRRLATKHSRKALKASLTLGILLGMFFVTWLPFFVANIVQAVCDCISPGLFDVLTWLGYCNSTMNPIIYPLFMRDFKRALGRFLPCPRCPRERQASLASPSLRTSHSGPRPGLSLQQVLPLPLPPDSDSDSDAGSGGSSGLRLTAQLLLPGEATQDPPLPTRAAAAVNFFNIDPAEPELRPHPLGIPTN

On to `O=S(=O)(c1cccc(C(F)(F)F)c1)c1cn(C2CCNC2)c2ncccc12` (configuration not stated), for which the Ki in assay [1] stood at 1.3 nM. The EC50 in assay [2] stood at 520 nM.
Take `O=S(=O)(c1ccc(F)cc1)c1cn(C2CCNC2)c2ncccc12` (configuration not stated): the Ki in assay [1] was 8.5 nM. Besides, the EC50 in assay [2] is 1650 nM.
On to `CN1CCC(n2cc(S(=O)(=O)c3c(Cl)nc4sccn34)c3cccnc32)C1` (configuration not stated), for which the IC50 in assay [3] is 26 nM. The Ki in assay [1] amounted to 0.8 nM.
For `CCN1CCC(n2cc(S(=O)(=O)c3cccc(F)c3)c3cccnc32)C1` (configuration not stated), in assay [3], the %max turned out to be 89% and the IC50 stood at 132 nM. The Ki in assay [1] was 8.3 nM.
The compound `O=S(=O)(c1cc(Cl)cc(Cl)c1)c1cn(C2CCCNC2)c2ncccc12` (configuration not stated) showed an inhibition constant Ki in assay [1] of 6.1 nM. For the same compound, the EC50 in assay [2] worked out at 297 nM.
Take `O=S(=O)(c1ccc(Br)cc1)c1cn(C2CCNC2)c2ncccc12` (configuration not stated): in assay [3], the %max was 96% and the IC50 was 135 nM. This compound registered a Ki in assay [1] of 4.3 nM.
`CN1CCCC(n2cc(S(=O)(=O)c3cccc(F)c3)c3cccnc32)C1` (configuration not stated) registered a Ki in assay [1] of 4.7 nM. The EC50 in assay [2] was 306 nM.
For the compound `O=S(=O)(c1ccccc1F)c1cn(C2CCNC2)c2ncccc12` (configuration not stated), in assay [3], the %max amounted to 100% and the concentration for half-maximal inhibition (IC50) was 50 nM. In assay [1], the Ki came out at 2 nM.
Consider `CCN1CCCC(n2cc(S(=O)(=O)c3cc(Cl)cc(Cl)c3)c3cccnc32)C1` (configuration not stated), for which the Ki in assay [1] turned out to be 13.5 nM. The EC50 in assay [2] worked out at 67 nM.
For `CCN1CCCC(n2cc(S(=O)(=O)c3ccc(Cl)s3)c3cccnc32)C1` (configuration not stated), the Ki in assay [1] came out at 3.2 nM. In addition, the concentration giving a half-maximal response (EC50) in assay [2] came out at 50 nM.
As for `CN1CCC(n2cc(S(=O)(=O)c3cccc(Cl)c3)c3cccnc32)C1` (configuration not stated), in assay [3], the %max stood at 85% and the IC50 stood at 142 nM. The compound further yielded a Ki in assay [1] of 1.5 nM.
As to `O=S(=O)(c1ccccc1)c1cn(C2CCCNC2)c2ncccc12` (configuration not stated), the Ki in assay [1] is 4.9 nM. The EC50 in assay [2] was determined as 47 nM.
Consider `CN1CCC(n2cc(S(=O)(=O)c3ccccc3F)c3cccnc32)C1` (configuration not stated), for which, in assay [3], the %max amounted to 69% and the IC50 turned out to be 186 nM. The same compound returned an inhibitory constant (Ki) in assay [1] of 5.6 nM.
For `CCN1CCC(n2cc(S(=O)(=O)c3c(Cl)nc4sccn34)c3cccnc32)C1` (configuration not stated), the IC50 in assay [3] came out at 10 nM. For the same compound, in assay [1], the Ki turned out to be 1.4 nM.
Take `CC(C)N1CCCC(n2cc(S(=O)(=O)c3ccc(Cl)cc3)c3cccnc32)C1` (configuration not stated): in assay [3], the IC50 was 338 nM and the Imax is 74%. Besides, affinity in assay [1] was put at a Ki of 11.1 nM.
In the case of `O=S(=O)(c1cn(C2CCNC2)c2ncccc12)c1c(Cl)nc2sccn12` (configuration not stated), the EC50 in assay [2] turned out to be 80 nM.
Consider `CC(C)N1CCCC(n2cc(S(=O)(=O)c3cccc(Br)c3)c3cccnc32)C1` (configuration not stated), for which, in assay [3], the IC50 came out at 492 nM and the Imax stood at 77%. Also, the affinity in assay [1], expressed as Ki, was 9.4 nM.
Take `CN1CCCC(n2cc(S(=O)(=O)c3ccc(Cl)s3)c3cccnc32)C1` (configuration not stated): in assay [1], the Ki was determined as 1.9 nM. In assay [2], the EC50 came to 71 nM.
The corresponding values for `O=S(=O)(c1ccc(Cl)s1)c1cn(C2CCCNC2)c2ncccc12` (configuration not stated) are 1.2 nM and 98 nM.
The compound `O=S(=O)(c1cccc(Br)c1)c1cn(C2CCCNC2)c2ncccc12` (configuration not stated) came in with a Ki in assay [1] of 3.8 nM. Besides, in assay [2], the EC50 stood at 72 nM.
In turn, `O=S(=O)(c1cccc(Br)c1)c1cn(C2CCNC2)c2ncccc12` (configuration not stated) gave a Ki in assay [1] of 1.3 nM. The EC50 in assay [2] turned out to be 35 nM.
Compound `O=S(=O)(c1cccc(Cl)c1)c1cn(C2CCNC2)c2ncccc12` (configuration not stated) had a Ki in assay [1] of 1.5 nM. The EC50 in assay [2] was determined as 1680 nM.
With `CN1CCC(n2cc(S(=O)(=O)c3ccccc3Cl)c3cccnc32)C1` (configuration not stated), in assay [3], the %max was 91% and the IC50 is 91 nM. In assay [1], this compound displayed a Ki of 2.2 nM.
The matching figures for `CN1CCC(n2cc(S(=O)(=O)c3ccc(Cl)cc3)c3cccnc32)C1` (configuration not stated): 98%, 95 nM and 4.2 nM.
On to `O=S(=O)(c1ccc(Cl)cc1)c1cn(C2CCNC2)c2ncccc12` (configuration not stated), for which, in assay [3], the %max is 94% and the IC50 amounted to 340 nM. Also, the affinity in assay [1] corresponds to a Ki of 5.5 nM.
For the compound `CN1CCCC(n2cc(S(=O)(=O)c3ccc(Cl)cc3)c3cccnc32)C1` (configuration not stated), in assay [3], the IC50 was found to be 28 nM and the Imax was found to be 63%. This compound also registered a Ki in assay [1] of 11.5 nM.
As to `CN1CCCC(n2cc(S(=O)(=O)c3c(Cl)nc4sccn34)c3cccnc32)C1` (configuration not stated), the affinity in assay [1] corresponds to a Ki of 2 nM. Moreover, the EC50 in assay [2] came to 25 nM.
In turn, `CN1CCCC(n2cc(S(=O)(=O)c3cc(Cl)cc(Cl)c3)c3cccnc32)C1` (configuration not stated) yielded a Ki in assay [1] of 3.9 nM. Further, the 50% effective concentration (EC50) in assay [2] was determined as 38.7 nM.
Take `O=S(=O)(c1ccccc1F)c1cn(C2CCCNC2)c2ncccc12` (configuration not stated): in assay [3], the IC50 came out at 50 nM and the Imax was 100%. In assay [1], this compound came in with a Ki of 2 nM.
The compound `CN1CCC(n2cc(S(=O)(=O)c3ccccc3)c3cccnc32)C1` (configuration not stated) returned a Ki in assay [1] of 2.5 nM. In assay [2], the EC50 was 2030 nM.
Consider `CN1CCC(n2cc(S(=O)(=O)c3ccc(F)cc3)c3cccnc32)C1` (configuration not stated), for which, in assay [3], the %max amounted to 85% and the IC50 was found to be 213 nM. Besides, in assay [1], the Ki is 5 nM.
The matching figures for `CCN1CCC(n2cc(S(=O)(=O)c3ccccc3)c3cccnc32)C1` (configuration not stated): 75%, 56 nM and 11 nM.
Regarding `CCN1CCCC(n2cc(S(=O)(=O)c3c(Cl)nc4sccn34)c3cccnc32)C1` (configuration not stated), in assay [1], the inhibition constant Ki was 0.7 nM. Further, the EC50 in assay [2] was 34 nM.
In the case of `O=S(=O)(c1cn(C2CCNC2)c2ncccc12)c1cccc2cccnc12` (configuration not stated), in assay [3], the %max is 100% and the IC50 came out at 643 nM. The Ki in assay [1] is 5.7 nM.
As for `CC(C)N1CCCC(n2cc(S(=O)(=O)c3c(Cl)nc4sccn34)c3cccnc32)C1` (configuration not stated), the IC50 in assay [3] worked out at 8 nM. For the same compound, affinity in assay [1] was put at a Ki of 1.7 nM.
As to `CCN1CCCC(n2cc(S(=O)(=O)c3ccccc3)c3cccnc32)C1` (configuration not stated), in assay [3], the IC50 worked out at 26 nM and the Imax turned out to be 58%. The Ki in assay [1] is 3.6 nM.
For `CN1CCC(n2cc(S(=O)(=O)c3cccc(Br)c3)c3cccnc32)C1` (configuration not stated), in assay [3], the %max is 98% and the IC50 was 23 nM. The affinity in assay [1] corresponds to a Ki of 0.9 nM.
The compound `O=S(=O)(c1cn(C2CCCNC2)c2ncccc12)c1c(Cl)nc2sccn12` (configuration not stated) yielded an inhibition constant Ki in assay [1] of 0.7 nM. For the same compound, in assay [2], the EC50 was 66 nM.
For `O=S(=O)(c1cccc(F)c1)c1cn(C2CCNC2)c2ncccc12` (configuration not stated), in assay [1], the Ki turned out to be 2.7 nM. Besides, the EC50 in assay [2] is 278 nM.
`O=S(=O)(c1ccc(Cl)cc1)c1cn(C2CCCNC2)c2ncccc12` (configuration not stated): in assay [3], the 50% inhibitory concentration (IC50) stood at 682 nM and the Imax worked out at 76%. Also, the Ki in assay [1] is 7.6 nM.
With `CCN1CCC(n2cc(S(=O)(=O)c3cccc(Cl)c3)c3cccnc32)C1` (configuration not stated), in assay [3], the %max was determined as 93% and the IC50 worked out at 120 nM. In assay [1], this compound came in with a Ki of 3.3 nM.
Turning to `CCN1CCCC(n2cc(S(=O)(=O)c3ccc(Cl)cc3)c3cccnc32)C1` (configuration not stated), in assay [3], the half-inhibitory concentration (IC50) came to 70 nM and the Imax was found to be 71%. Besides, affinity in assay [1] was put at a Ki of 33.5 nM.
In assay [1], `CN1CCCC(n2cc(S(=O)(=O)c3cccc(C(F)(F)F)c3)c3cccnc32)C1` (configuration not stated) displayed a Ki of 2.1 nM. Moreover, in assay [2], the EC50 was determined as 49 nM.
The corresponding values for `O=S(=O)(c1cccc(Cl)c1)c1cn(C2CCCNC2)c2ncccc12` (configuration not stated) are 1.3 nM and 30 nM.
`O=S(=O)(c1ccc(C(F)(F)F)cc1)c1cn(C2CCCNC2)c2ncccc12` (configuration not stated) registered a Ki in assay [1] of 12 nM. For the same compound, the EC50 in assay [2] was determined as 414 nM.
For the compound `CC(C)N1CCCC(n2cc(S(=O)(=O)c3cccc(F)c3)c3cccnc32)C1` (configuration not stated), the Ki in assay [1] amounted to 3.4 nM. Moreover, in assay [2], the EC50 came out at 172 nM.
`O=S(=O)(c1cccc(C(F)(F)F)c1)c1cn(C2CCCNC2)c2ncccc12` (configuration not stated): in assay [1], the Ki came out at 4.6 nM. Moreover, the EC50 in assay [2] was 273 nM.
Turning to `O=S(=O)(c1cccc(F)c1)c1cn(C2CCCNC2)c2ncccc12` (configuration not stated), the Ki in assay [1] was determined as 2.4 nM. Moreover, in assay [2], the concentration for a half-maximal effect (EC50) came out at 67 nM.
The matching figures for `O=S(=O)(c1ccccc1Cl)c1cn(C2CCCNC2)c2ncccc12` (configuration not stated): 3.7 nM and 50 nM.
